The values that follow come from ChEMBL document CHEMBL3045158, “Synthesis and antiviral activities of chiral thiourea derivatives containing an alpha-aminophosphonate moiety” (J Agric Food Chem, 2009).

≈ marks a conversion by molar mass, not a printed value.

The subject of the first assay is Tobacco mosaic virus. Description: Antiviral activity against Tobacco mosaic virus (TMV) in compound treated Nicotiana tabacum L.leaves assessed as curative effect. Type of assay: functional, organism-based.
As for `CCCOP(=O)(OCCC)C(NC(=S)N[C@@H](C)c1ccccc1)c1ccccc1` (stereo not given in full), the EC50 (usually the concentration needed to bring the measured effect to its halfway point) turned out to be 400 µg/mL (≈ 920 µM).
Still for that read-out and setting: for `CC(C)OP(=O)(OC(C)C)C(NC(=S)N[C@@H](C)C1CCCCC1)c1ccccc1` (stereo not given in full) the value was 413 µg/mL (≈ 938 µM); for `CCCCOP(=O)(OCCCC)C(NC(=S)N[C@@H](C)C1CCCCC1)c1ccccc1` (stereo not given in full), 379 µg/mL (≈ 809 µM); for `CNCC(=O)N[C@@H](CO)C(=O)N[C@H]1[C@H](O)[C@@H](O)[C@H](n2ccc(N)nc2=O)O[C@@H]1C(N)=O` [NINGNANMYCIN], 227 µg/mL (≈ 512 µM).
Still for that read-out and setting: the same measure for `CCCOP(=O)(OCCC)C(NC(=S)N[C@@H](C)C1CCCCC1)c1ccccc1` (stereo not given in full): 240 µg/mL (≈ 544 µM).

Another assay has as its system Tobacco mosaic virus. Description: Antiviral activity against Tobacco mosaic virus (TMV) in compound treated Nicotiana tabacum L.leaves assessed as curative effect at 250 ug/ml. Type of assay: functional.
`CCCOP(=O)(OCCC)C(NC(=S)N[C@@H](C)c1ccccc1)c1ccccc1` (stereo not given in full): the Activity is on record as 37.7%.
With `CC(C)OP(=O)(OC(C)C)C(NC(=S)N[C@@H](C)C1CCCCC1)c1ccccc1` (stereo not given in full), the Activity is listed as 36.7%.
Same read-out and setting: the same measure for `CCCCOP(=O)(OCCCC)C(NC(=S)N[C@@H](C)C1CCCCC1)c1ccccc1` (stereo not given in full): 37.2%; for `CNCC(=O)N[C@@H](CO)C(=O)N[C@H]1[C@H](O)[C@@H](O)[C@H](n2ccc(N)nc2=O)O[C@@H]1C(N)=O` [NINGNANMYCIN]: 50.7%; for `CCCOP(=O)(OCCC)C(NC(=S)N[C@@H](C)C1CCCCC1)c1ccccc1` (stereo not given in full): 49%.

For a further assay, the system named is Tobacco mosaic virus. Kind of assay: Antiviral activity against Tobacco mosaic virus (TMV) in compound treated Nicotiana tabacum L.leaves assessed as curative effect at 125 ug/ml. Type of assay: functional.
Consider `CCCOP(=O)(OCCC)C(NC(=S)N[C@@H](C)c1ccccc1)c1ccccc1` (stereo not given in full), for which the Activity is listed as 30.9%.
Still for that read-out and setting: the same measure for `CC(C)OP(=O)(OC(C)C)C(NC(=S)N[C@@H](C)C1CCCCC1)c1ccccc1` (stereo not given in full): 29%.
On the same count and under the same terms, the same measure for `CCCCOP(=O)(OCCCC)C(NC(=S)N[C@@H](C)C1CCCCC1)c1ccccc1` (stereo not given in full): 32.9%; for `CNCC(=O)N[C@@H](CO)C(=O)N[C@H]1[C@H](O)[C@@H](O)[C@H](n2ccc(N)nc2=O)O[C@@H]1C(N)=O` [NINGNANMYCIN]: 41.9%.
In the case of `CCCOP(=O)(OCCC)C(NC(=S)N[C@@H](C)C1CCCCC1)c1ccccc1` (stereo not given in full), the Activity was found to be 39.1%.

The next assay concerns Tobacco mosaic virus. Kind of assay: Antiviral activity against Tobacco mosaic virus (TMV) in compound treated Nicotiana tabacum L.leaves assessed as curative effect at 500 ug/ml. The assay is classed as functional.
As to `CCCOP(=O)(OCCC)C(NC(=S)N[C@@H](C)c1ccccc1)c1ccccc1` (stereo not given in full), the Activity is listed as 50.5%.
Still for that read-out and setting: for `CC(C)OP(=O)(OC(C)C)C(NC(=S)N[C@@H](C)C1CCCCC1)c1ccccc1` (stereo not given in full) the value was 50.4%; for `CCCCOP(=O)(OCCCC)C(NC(=S)N[C@@H](C)C1CCCCC1)c1ccccc1` (stereo not given in full), 50.4%.
Same read-out and setting: for `CNCC(=O)N[C@@H](CO)C(=O)N[C@H]1[C@H](O)[C@@H](O)[C@H](n2ccc(N)nc2=O)O[C@@H]1C(N)=O` [NINGNANMYCIN] the value was 56.2%; for `CCCOP(=O)(OCCC)C(NC(=S)N[C@@H](C)C1CCCCC1)c1ccccc1` (stereo not given in full), 54.8%.

The subject of the next assay is Tobacco mosaic virus. Kind of assay: Antiviral activity against Tobacco mosaic virus (TMV) in compound treated Nicotiana tabacum L.leaves assessed as curative effect from local lesions at 500 ug/ml measured after 3 to 4 days. The assay is classed as functional.
Regarding `CCOP(=O)(OCC)C(NC(=S)N[C@H](C)C1CCCCC1)c1ccccc1` (stereo not given in full), the Activity turned out to be 40.1%.
On the same count and under the same terms, for `CCCOP(=O)(OCCC)C(NC(=S)N[C@H](C)C1CCCCC1)c1ccccc1` (stereo not given in full) the value was 40.7%; for `CCOP(=O)(OCC)C(NC(=S)N[C@@H](C)C1CCCCC1)c1ccccc1` (stereo not given in full), 36.3%.
`CCCOP(=O)(OCCC)C(NC(=S)N[C@@H](C)c1ccccc1)c1ccccc1` (stereo not given in full): the Activity is given as 50.5%.
Consider `CC(C)OP(=O)(OC(C)C)C(NC(=S)N[C@@H](C)c1ccccc1)c1ccccc1` (stereo not given in full), for which the Activity was 36.8%.
Same read-out and setting: for `CCCOP(=O)(OCCC)C(NC(=S)N[C@H](C)c1ccccc1)c1ccccc1` (stereo not given in full) the value was 41.9%.
Same read-out and setting: the same measure for `CC(C)OP(=O)(OC(C)C)C(NC(=S)N[C@H](C)C1CCCCC1)c1ccccc1` (stereo not given in full): 34.6%; for `CCOP(=O)(OCC)C(NC(=S)N[C@@H](C)c1ccccc1)c1ccccc1` (stereo not given in full): 41.8%.
For the compound `CC(C)OP(=O)(OC(C)C)C(NC(=S)N[C@@H](C)C1CCCCC1)c1ccccc1` (stereo not given in full), the Activity was 50.4%.
Still for that read-out and setting: the same measure for `CCOP(=O)(OCC)C(NC(=S)N[C@H](C)c1ccccc1)c1ccccc1` (stereo not given in full): 45.2%; for `CCCCOP(=O)(OCCCC)C(NC(=S)N[C@@H](C)C1CCCCC1)c1ccccc1` (stereo not given in full): 50.4%; for `CNCC(=O)N[C@@H](CO)C(=O)N[C@H]1[C@H](O)[C@@H](O)[C@H](n2ccc(N)nc2=O)O[C@@H]1C(N)=O` [NINGNANMYCIN]: 56.2%.
As to `CCCCOP(=O)(OCCCC)C(NC(=S)N[C@H](C)C1CCCCC1)c1ccccc1` (stereo not given in full), the Activity was determined as 34.6%.
As to `CC(C)OP(=O)(OC(C)C)C(NC(=S)N[C@H](C)c1ccccc1)c1ccccc1` (stereo not given in full), the Activity was determined as 34.5%.
The same measure, in the same setting: the same measure for `CCCOP(=O)(OCCC)C(NC(=S)N[C@@H](C)C1CCCCC1)c1ccccc1` (stereo not given in full): 54.3%.

A further assay deals with Tobacco mosaic virus. Kind of assay: Antiviral activity against Tobacco mosaic virus (TMV) in compound treated Nicotiana tabacum L.leaves assessed as protective effect from local lesions at 500 ug/ml measured after 3 to 4 days. The assay is classed as functional. Put shortly:
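Half-leaf test on same-age N. tabacum L. leaves: compound solution smeared on the left half, solvent on the right as control. Leaves were inoculated 12 h later by brush with TMV at 6 × 10-3 mg/mL on silicon carbide-dusted leaves, then rinsed with water. Local lesions were counted 3–4 days later, three repetitions. Inhibition % = (control lesions − treated lesions)/control lesions × 100.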
`CCOP(=O)(OCC)C(NC(=S)N[C@H](C)C1CCCCC1)c1ccccc1` (stereo not given in full): the Activity amounted to 33.1%.
On the same count and under the same terms, the same measure for `CCCOP(=O)(OCCC)C(NC(=S)N[C@H](C)C1CCCCC1)c1ccccc1` (stereo not given in full): 37.9%; for `CCOP(=O)(OCC)C(NC(=S)N[C@@H](C)C1CCCCC1)c1ccccc1` (stereo not given in full): 36.4%.
Turning to `CCCOP(=O)(OCCC)C(NC(=S)N[C@@H](C)c1ccccc1)c1ccccc1` (stereo not given in full), the Activity is listed as 42.7%.
As to `CC(C)OP(=O)(OC(C)C)C(NC(=S)N[C@@H](C)c1ccccc1)c1ccccc1` (stereo not given in full), the Activity turned out to be 36.9%.
Same read-out and setting: for `CCCOP(=O)(OCCC)C(NC(=S)N[C@H](C)c1ccccc1)c1ccccc1` (stereo not given in full) the value was 45.9%; for `CC(C)OP(=O)(OC(C)C)C(NC(=S)N[C@H](C)C1CCCCC1)c1ccccc1` (stereo not given in full), 33.7%; for `CCOP(=O)(OCC)C(NC(=S)N[C@@H](C)c1ccccc1)c1ccccc1` (stereo not given in full), 37.6%.
Same read-out and setting: the same measure for `CC(C)OP(=O)(OC(C)C)C(NC(=S)N[C@@H](C)C1CCCCC1)c1ccccc1` (stereo not given in full): 36.3%; for `CCOP(=O)(OCC)C(NC(=S)N[C@H](C)c1ccccc1)c1ccccc1` (stereo not given in full): 42.6%.
Same read-out and setting: for `CCCCOP(=O)(OCCCC)C(NC(=S)N[C@@H](C)C1CCCCC1)c1ccccc1` (stereo not given in full) the value was 36.3%.
For the compound `CNCC(=O)N[C@@H](CO)C(=O)N[C@H]1[C@H](O)[C@@H](O)[C@H](n2ccc(N)nc2=O)O[C@@H]1C(N)=O` [NINGNANMYCIN], the Activity came to 60.6%.
Same read-out and setting: for `CCCCOP(=O)(OCCCC)C(NC(=S)N[C@H](C)C1CCCCC1)c1ccccc1` (stereo not given in full) the value was 33.7%; for `CC(C)OP(=O)(OC(C)C)C(NC(=S)N[C@H](C)c1ccccc1)c1ccccc1` (stereo not given in full), 46.3%.
With `CCCOP(=O)(OCCC)C(NC(=S)N[C@@H](C)C1CCCCC1)c1ccccc1` (stereo not given in full), the Activity turned out to be 30.9%.
